Experimental findings from ChEMBL document CHEMBL1137183, “4-Aryl-3-(mercapto)quinolin-2-ones: novel maxi-K channel opening relaxants of corporal smooth muscle” (Bioorg Med Chem Lett, 2004) are described below.

Values after ≈ are worked out from the molar mass of the structure shown.

By solubility is commonly meant the concentration that dissolves in the medium under given conditions. A lower solubility goes with a poorly soluble substance. For orientation: Inhibition means the drop in the measured response relative to a control, in per cent. A low value points to a response near the control.

Data set [1] is described as follows: Solubility was determined. The data set is classed as physicochemical. Put shortly:
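Aqueous solubility measured in HPLC-grade water by a UV absorptivity method, reported in mg/mL.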

A further data set concerns Oocyte. Kind of data set: Effect on maxi-K mediated outward current in xenopus laevis oocytes at 20 uM; In soluble. As to conditions: Xenopus sp. The data set is classed as functional, cell-based. Put shortly:
(§1)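 Two-electrode voltage clamp of whole-cell outward K+ current in Xenopus laevis oocytes expressing cloned hSlo maxi-K channels. Single drug concentration per line. Current is the iberiotoxin-sensitive fraction, tested in at least five oocytes. Value is the average current as a percentage of drug-free control (100%).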

Data set [2] is described as follows: Effect on maxi-K mediated outward current in xenopus laevis oocytes at 5 uM. It is filed as functional, Xenopus sp., Oocyte. Summed up:
as §1

The nature of data set [3]: Effect on maxi-K mediated outward current in xenopus laevis oocytes at 20 uM. The data set is classed as functional, Xenopus sp., Oocyte. Put shortly:
as §1

The species named for the next data set is Oryctolagus cuniculus. The data set can be described thus: Percentage inhibition by the compound in isolated rabbit corpus cavernosum at 10 uM. It is filed as functional. Put shortly: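 New Zealand white rabbits (3.4–3.7 kg) euthanized by pentobarbital overdose. Corpus cavernosum strips, 3–5 mm, cut after removal of the tunica and held in modified Krebs-Henseleit bicarbonate buffer at 37 °C. Isometric force recorded. Strips pre-contracted with phenylephrine 3 μM to a steady force, then compound added. Result is % inhibition of force relative to vehicle control; n given per value.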

For the molecule `CC(C)(C)Sc1c(O)nc2ccc(C(F)(F)F)cc2c1-c1cc(Cl)ccc1O`, the solubility in data set [1] was < 1 µg/mL. The hSlo current entry with Oocyte is listed as “Insoluble”; in data set [2], 73%.
On to `OCCCSc1c(O)nc2ccc(C(F)(F)F)cc2c1-c1cc(Cl)ccc1O`, for which the concentration in solution in data set [1] (solubility) came to 3 µg/mL (≈ 6.98 µM). In data set [3], this molecule came in with a hSlo current of 242%. This molecule yielded an Inhibition in the data set listed under Oryctolagus cuniculus of 23%.
In the same order, the values of `OCC(O)CSc1c(O)nc2ccc(C(F)(F)F)cc2c1-c1cc(Cl)ccc1O` (centres undefined) are 190 µg/mL (≈ 426 µM), 246% and 31%.
The matching figures for `OCCSc1c(O)nc2ccc(C(F)(F)F)cc2c1-c1cc(Cl)ccc1O`: 4 µg/mL (≈ 9.62 µM), 348% and 43%.
`O=c1[nH]c2cc(C(F)(F)F)ccc2n1-c1cc(Cl)ccc1O`: in data set [3], the hSlo current is 132%. This molecule gave an Inhibition in the data set listed under Oryctolagus cuniculus of 31%.
For `Oc1ccc(Cl)cc1-c1c(S)c(O)nc2ccc(C(F)(F)F)cc12`, the solubility in data set [1] was 3 µg/mL (≈ 8.07 µM). In data set [3], this molecule registered a hSlo current of 197%.
Turning to `CSc1c(O)nc2ccc(C(F)(F)F)cc2c1-c1cc(Cl)ccc1O`, in data set [1], the solubility was < 1 µg/mL. Also, in data set [3], the hSlo current came to 231%. The Inhibition in the data set filed under Oryctolagus cuniculus is reported as 22%.
